# High-throughput results deposited in PubChem BioAssay by several laboratories.
# This is one part of a sample in which hits are shown more often than they occur.
# Lmaj promast: reduces viability of Leishmania major promastigotes | inhibition, % at 10 µM | resazurin fluorescence viability | 9% of 200,000 active | AID 1063; in the data active = inhibition above about 50%;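 also: promastigotes grown with compound for 44 hours at 28 °C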
# HSF1 activator: increases HSF-1 driven luciferase reporter signal. 1.7% of 300,000 active. NIH3T3-HGL HSF-1 luciferase reporter, MG132, 8 h; 100% = twice DMSO control signal. activation, % at 9 µM. AID 504408;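 active = mean replicate activation of at least 50% with a set share of replicates each reaching 50%; inconclusive = only one of those two conditions met; inactive = mean below 50% and too few replicates reaching it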;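 also: 0% = median of the neutral control wells and 100% = twice that signal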
# Hsp70 activator: Hsp70 transcriptional activation, primary screen; HeLa Hsp70 promoter luciferase reporter, luminescence; scaled: vehicle 0, proteasome-inhibitor control 100%; activation, % at 10 µM; 0.04% of 200,000 active; AID 1203;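 active = activation above the mean across all tested compounds plus 3 SD, cutoff set per campaign, cut at about 5.5% in these data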;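 also: 100% = MG132 at 30 µM as the positive control and 0% = DMSO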
# HSF1 inh: HSF1 inhibition | NIH3T3-HGL HSE-luciferase, MG132-induced, luminescence 8 h; active compounds read low | activity change, negative = inhibition, % at 7.5 µM (by protocol) | 0.77% of 300,000 active | AID 2098;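 active = more than half of replicate wells show activity change below -50%, luminescence cut by over half; inconclusive = some wells, but at most half, below -50%; inactive = no replicate well below -50%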;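 also: luciferase reports HSF-1 transcriptional activity via heat shock element; 0% = median of DMSO wells and -100% = zero luminescence signal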
# T cruzi inh: T. cruzi replication inhibition; AID 1885; inhibition, % (concentration not given with the values); 1.4% of 300,000 active; T. cruzi beta-gal in NIH3T3, luminescence, 90 h;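 active = mean inhibition across valid replicates above about 55%, limit read from the data; inconclusive = mean below that limit but half or more replicates reach it; inactive = mean below it, under half of replicates reach it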;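 also: signal also drops with host cell toxicity which is not excluded here; 0% = plate median of DMSO wells and 100% = zero luminescence signal; higher percent means less beta-gal luminescence so fewer parasites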
#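 System: NIH/3T3 fibroblasts plus reporter T. cruzi. Medium: DMEM plus 2% FBS. Probe or stimulus: 5000 reporter trypomastigotes per well. Compound: single 50 nL compound addition per well in DMSO. Incubation: co-culture of at least 90 h after 3 h attachment. Detection: GalScreen β-gal luminescence, detergent lysis, 60 min. Evaluation: parasite load inhibition, %.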
# Active calls of the source: *; ? = inconclusive; . = no result shown; ! = not active in a repeat.
SMILES,Lmaj promast,HSF1 activator,Hsp70 activator,HSF1 inh,T cruzi inh
CC1CC(=O)C2=C(C1)Nc1ccccc1SC2c1ccc(F)cc1 (stereo not given),68.0*,1.8,-0.2,1.6,16.7
CC(NCCc1ccc(S(N)(=O)=O)cc1)C(=O)NCCc1ccc(F)cc1 (stereo not given),.,-18.0,.,-3.6,-21.0
CC(C)c1csc(CN2CCN(Cc3ccccc3)C(CCO)C2)n1 (stereo not given),1.2,-5.7,-0.2,-5.9,5.2
Cc1ccc(CSCC(=O)N2CCN(Cc3ccc4c(c3)OCO4)CC2)cc1,59.3*,17.5,-0.3,-3.4,-1.8
O=C1CC(NNc2nc3ccccc3s2)C(=O)N1c1ccccc1 (stereo not given),-3.6,42.8,0.0,26.1,-15.0
NC(=O)N1CCC2(CC1)NC(=O)N(c1ccccc1)N2,-1.4,-7.0,-0.3,5.0,2.4
O=C(O)c1cc(S(=O)(=O)Nc2ccc3c(c2)OCCO3)c(Cl)cc1Cl,-6.2,-71.2,-0.3,-68.6*,-4.0
Cc1csc(NC(=O)c2cc3c(s2)CCCC3)n1,96.1*,-0.7,-0.4,3.9,18.5
CC(C)(CN1CCN(Cc2ccccc2)CC1)NS(=O)(=O)c1ccccc1,.,-5.3,.,-2.0,36.8
CCOC(=O)C1=C(CSc2nc3ccccc3s2)NC(=O)NC1c1cc(C)ccc1C (stereo not given),60.2*,31.5,-0.1,19.0,?
Cc1cc(N2C3CCC2CC(O)(c2ccc(F)cc2)C3)nc(-c2ccccc2)n1 (stereo not given),58.1*,2.4,-0.2,-6.8,49.7
Nc1ccccc1SC1CC(=O)N(Cc2ccccc2)C1=O (stereo not given),-4.0,-2.6,-0.1,9.8,-1.3
Cc1c2ccccc2cc(Cc2ccccc2)[n+]1C,.,-16.6,.,0.0,12.8
COc1cc(/C=N/NC(=O)CNc2n[nH]c(=O)[nH]c2=O)ccc1O,-3.1,11.2,-0.3,-14.7,-5.6
Cc1cc(C)cc(OCc2ccc(C(=O)NN)o2)c1,.,7.0,.,-0.1,7.1
COc1ccc(C(=O)NCCCN=C2NS(=O)(=O)c3ccccc32)cc1,.,4.1,.,0.7,2.6
O=C(COC(=O)c1ccc2[nH]c3c(c2c1)CCCC3)Nc1ccccc1,87.6*,30.6,1.2,6.7,23.8
CC(C)C(=O)NC(=S)Nc1ccc(S(=O)(=O)N2CCN(C)CC2)cc1,87.3*,-6.4,0.1,2.6,5.1
O=C(CCCCC(=O)NC1CCCC1)NC1CCCC1,-2.1,-8.7,-0.3,1.9,-0.9
Cc1cccc(C(=O)Oc2ccccc2/C=N/Nc2ccc([N+](=O)[O-])cc2)c1,98.1*,.,-0.3,.,.
CCN(CCNCC(O)COc1ccccc1C(C)C)c1cccc(C)c1 (stereo not given),.,-16.0,.,-6.4,28.1
Cc1cccc(C)c1OCc1nc2ccccc2c(=O)n1/N=C/c1ccc(OCC(=O)O)cc1,-2.8,52.8*,0.2,22.5,-4.7
COc1ccc(OC)c(Nc2nc(NCCO)c3ccccc3n2)c1,.,1.2,.,-2.3,55.7*
Cc1ccc(NC(=O)c2ccc(Nc3c([N+](=O)[O-])cc([N+](=O)[O-])cc3[N+](=O)[O-])cc2)cc1,100.4*,-71.7,-0.3,-70.8*,59.4*
CCOC(=O)c1ccc(Nc2ncnc3ccc(C)cc23)cc1,14.7,-15.0,-0.1,-12.4,20.6
SMILES,Lmaj promast,HSF1 activator,Hsp70 activator,HSF1 inh,T cruzi inh
CCOC(=O)c1ccc[n+](CC(=O)c2ccc(NC(=O)c3ccccc3)cc2)c1,.,5.6,.,1.0,-3.2
COc1cccc(C(=O)Nc2nnc(-c3ccccc3)s2)c1OC,.,46.7,.,26.1,6.6
Cc1cccc(C(=O)NCc2nnc3c4ccccc4c(-c4ccccc4)nn23)c1,4.6,14.7,-0.2,-6.0,1.9
CN(C(=O)COC(=O)c1ccc(Cl)cc1N)C1CCCCC1,-7.3,58.6*,-0.1,20.8,4.4
CCc1noc(C)c1C(=O)NCCc1ccc(Cl)cc1,.,0.9,.,1.3,-7.2
COC(=O)c1cc2c(ccn2-c2ccc(F)cc2)n1Cc1cccc(OC)c1,97.9*,-10.8,-0.2,8.2,17.7
CC(C)C[C@H](N)c1cn([C@@H](CCCCN)C(=O)N2CCNCC2)nn1,-3.1,2.2,-0.3,2.4,-18.8
N#C/C(=C\c1ccc(N2CCCCC2)c([N+](=O)[O-])c1)c1nn(-c2ccccc2)c(N)c1C#N,98.8*,-5.5,-0.2,1.2,62.2*
CCOC(=O)c1sc(Nc2nc3ccc(OC)cc3s2)cc1C,-0.6,-0.7,-0.1,-6.3,24.8
Cc1cc(C(=O)COC(=O)c2ccc(N)c([N+](=O)[O-])c2)c(C)n1Cc1ccc2c(c1)OCO2,.,17.6,.,20.0,23.3
Cc1nc2ccccc2n1/N=C/c1ccc([N+](=O)[O-])o1,100.6*,76.7*,-0.3,41.2,42.1
O=C(Nc1cc(SCCO)cc([N+](=O)[O-])c1)c1ccco1,61.4*,-7.0,-0.4,4.8,-9.9
CC1CCCc2sc3nc(N4CCN(CCO)CC4)n4ncnc4c3c21 (stereo not given),90.8*,-1.3,-0.2,-3.3,16.5
Cc1sc2nc(C3CC3)nc(SCC(=O)N3CCc4ccccc4C3)c2c1C,-3.3,67.5*,-0.1,16.9,21.0
CC(C(=O)NCc1cccnc1)c1ccc([N+](=O)[O-])cc1 (stereo not given),.,-9.3,.,0.5,-7.0
C#CC(=O)N(c1cccc(OC)c1)C(C(=O)NC1CCCC1)c1cccs1 (stereo not given),100.4*,.,0.0,.,51.4
O=C(CNCc1cccs1)Nc1ccc(S(=O)(=O)N2CCCCC2)cc1,-0.2,8.6,-0.2,1.9,-5.1
COc1cccc(CNS(=O)(=O)c2ccc3c(c2)N(C(C)=O)CCO3)c1,.,15.8,.,-0.7,-7.2
CN1CCN(S(=O)(=O)c2ccc(N3CCc4ccccc4C3)nc2)CC1,94.5*,32.3,0.0,6.0,5.2
COC(=O)c1nc(N)sc1C,2.4,.,-0.4,.,-4.6
CC(=O)Nc1ccc(NC(=O)C2CCCCN2S(=O)(=O)c2ccc(C(C)(C)C)cc2)cc1 (stereo not given),.,1.3,.,1.0,-33.9
COc1ccc(/C=C/C(=O)c2ccc(O)cc2)cc1COc1ccc(F)cc1,97.2*,83.4*,-0.2,58.8,-3.6
CN(Cc1nccn1C)C(=O)C1CCC(=O)N(Cc2cccc(C(F)(F)F)c2)C1 (stereo not given),.,0.1,.,3.0,-14.6
COc1cc(Cc2ccc(N)c(OC)c2)ccc1N,-5.7,-0.8,-0.5,0.8,9.4
COc1ccc(N(CC(=O)Nc2cccnc2)S(C)(=O)=O)cc1,3.0,-6.2,0.0,-3.2,-13.3
CC1CCN(CCCCOc2ccc(Br)cc2)CC1,98.9*,-6.3,0.0,-6.3,-7.4
Cc1ccc(S(=O)(=O)n2cccc2C)cc1,.,0.9,.,0.5,-4.6
COc1ccc(C=O)cc1COc1c(F)c(F)cc(F)c1F,99.2*,32.5,1.1,4.2,2.5
